From paper PMC7683378 (Journal of autoimmunity, 2020) come the findings set out here.

Assay [1] has as its system recombinant HLA-DQ8 protein. In kind it is binding, human. To be noted: serially diluted to 0.5 μM, 48 hours at 37 °C. The method, boiled down:
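DELFIA: recombinant HLA-DQ8 (0.012 mg/ml) with 10 μM biotinylated InsB:9-23, plus RI-D-peptide serially diluted to 0.5 μM final, 48 h at 37 °C in 0.1% BSA/PBS with 0.05% Triton. Then bound on nickel-coated plates 2 h at RT, washed, Eu-streptavidin 30 min at RT, washed, enhancement solution ~1 h. Time-resolved fluorescence gave percent inhibition.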

Assay [2] deals with recombinant HLA-DQ8 protein. In words: DELFIA immunoassay: inhibition of binding of other HLA-DQ8-binders. Further details: species or system human. To be noted: biotinylated GAD65 or gliadin peptide with RI-D-peptide.
Assay [3] concerns 5KC cells (TCR specific for the InsB:9-23–DQ8 complex). Put plainly: Cellular antigen presentation assay. In kind it is cell-based, mouse. To be noted: BSM cells + 5KC cells incubated with the peptide; IL-2 by Luminex. The method, boiled down: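 HLA-DQ8-homozygous BSM B-cells (RPMI, 10% FBS, 37 °C, 5% CO2): 10^6 cells loaded overnight with 200 μg/ml InsB:9-23 (scrambled InsB:9-23 or gliadin as negative peptides), washed twice with PBS, then given RI-D-peptide or scrambled control for 2 h at 37 °C. 5KC mouse T-hybridoma cells with human TCR added 1:1, overnight. Supernatant IL-2 by Luminex; anti-CD3/CD28 beads as positive control; 4–5 independent experiments.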

Assay [4] has as its system lymphocytes from immunized SJL-DQ8 mice. Put plainly: Ex vivo cytokine production. In kind it is cell-based, mouse. To be noted: all peptides 20 μg/ml, 48 hours, Luminex; 20 SJL-DQ8 mice. The method, boiled down:
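Lymphocytes from spleens and draining nodes of SJL-DQ8 mice (6–8 weeks) immunised s.c. with 150 μg InsB:9-23 in CFA and boosted in IFA. Plated at 2×10^5 cells/well in RPMI/10% FBS with medium, InsB:9-23 with or without RI-D-peptides or scrambled versions, or scrambled InsB:9-23, all at 20 μg/ml. Supernatants taken at 48 h, kept at −80 °C, cytokines by mouse Milliplex Luminex panel.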

For assay [5] the test system is unchanged. In words: Ex vivo lymphocyte proliferation. In kind it is cell-based, mouse. To be noted: all peptides 20 μg/ml, 5 days, flow cytometry. The method, boiled down:
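Spleen/draining-node cells from InsB:9-23-immunised SJL-DQ8 mice, 10^6 cells at 2×10^6/ml in 0.1% BSA/PBS, labelled with 1.5 μM CFSE for 10 min at 37 °C. Quenched with ice-cold RPMI/10% FBS, 5 min on ice, washed three times. Plated at 2×10^5 cells/well with peptides at 20 μg/ml for 5 days. Flow cytometry gated on live singlets; at least triplicates; inhibition = 100 − 100 × (proliferation with/without RI-D-peptide).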

Assay [6] has the same test system. Put plainly: ELISPOT of IL-2 and IFN-γ secretion by lymphocytes of immunized SJL-DQ8 mice. In kind it is cell-based, mouse. To be noted: 5X10^5 lymphocytes, peptides 20 μg/ml, 48 hours. A digest of the protocol: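 SJL-DQ8 mice (6; 3 female, 3 male) immunised s.c. with 150 μg InsB:9-23 in CFA and boosted in IFA. 5×10^5 spleen/draining-node lymphocytes plated on nitrocellulose wells coated with 4 μg/ml IL-2 or 10 μg/ml anti-IFN-γ capture antibody, 48 h at 37 °C with peptides at 20 μg/ml. Biotinylated detection antibody 2 h, streptavidin-AP 1 h, BCIP/NBT development. Positive response: >20 net SFC/10^6 and P<0.05 (t-test, triplicates).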

In assay [7] the test system is PBMCs from HLA-DQ8 positive T1D patients. In words: Cytokine production. In kind it is cell-based, human. To be noted: all peptides 20 μg/ml, 48 hours, Luminex; 31 new onset DQ8 positive T1D patients. A digest of the protocol:
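Fresh PBMCs from heparinised blood (Ficoll) of patients genotyped for at least one DQB*03:02 allele, seeded in RPMI/10% FBS. Stimulated 48 h with InsB:9-23 or scrambled InsB:9-23, with or without RI-D-peptides or scrambled versions, all peptides at 20 μg/ml. Supernatant cytokines by Luminex, as for mouse lymphocytes. Long-standing (>10 years) DQ8 T1D patients served as controls.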

For assay [8] the test system is unchanged. Put plainly: Lymphocyte proliferation. In kind it is cell-based, human. To be noted: all peptides 20 μg/ml; gated on live T-cells. The method, boiled down:
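Fresh Ficoll-isolated PBMCs from patients with at least one DQB*03:02 allele, in RPMI/10% FBS. Stimulated 48 h with InsB:9-23 or scrambled InsB:9-23, with or without RI-D-peptides or scrambled versions, all at 20 μg/ml. Proliferation by CFSE as for mouse lymphocytes, gated on live T-cells. Inhibition = 100 − 100 × (proliferation with/without RI-D-peptide).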

As for FFGGREGCVLYLAEVLHSG [RI-EXT], the “Dose dependence of inhibition of InsB:9-23 binding to HLA-DQ8” value in assay [1] was “dose-dependent”. In assay [2], the “Competition with other HLA-DQ8-binders (GAD65, gliadin)” value was “competed only with InsB:9-23 and not with other HLA-DQ8-binders”. Further, in assay [3], the “Activation of 5KC T-cells (IL-2 secretion) by the peptide itself” value is reported as “did not activate TCR”. In assay [4], the “IFN-γ production by lymphocytes stimulated with InsB:9-23” value was “significantly blocked” and the “IL-2 production by lymphocytes stimulated with InsB:9-23” value was “significantly blocked”. Besides, the “Lymphocyte proliferation induced by InsB:9-23 (CFSE assay)” value in assay [5] was “significantly suppressed”. Further, in assay [6], the “IFN-γ ELISPOT response to InsB:9-23” value is listed as “significantly decreased” and the “IL-2 ELISPOT response to InsB:9-23” value is on record as “significantly decreased”. In assay [7], the “IFN-γ production in PBMCs stimulated with InsB:9-23” value was “significantly suppressed” and the “IL-2 production in PBMCs stimulated with InsB:9-23” value was “significantly suppressed”. In addition, in assay [8], the “Lymphocytes proliferation in PBMCs stimulated with InsB:9-23 (CFSE assay)” value was “significantly suppressed”.

As for GGREGCVLYLAEVGG [RI-CT], the “Dose dependence of inhibition of InsB:9-23 binding to HLA-DQ8” value in assay [1] was “dose-dependent”. In addition, the “Competition with other HLA-DQ8-binders (GAD65, gliadin)” value in assay [2] was “competed only with InsB:9-23 and not with other HLA-DQ8-binders”. In assay [3], the “Activation of 5KC T-cells (IL-2 secretion) by the peptide itself” value was “did not activate TCR”. Further, in assay [4], the “IFN-γ production by lymphocytes stimulated with InsB:9-23” value is recorded as “significantly blocked” and the “IL-2 production by lymphocytes stimulated with InsB:9-23” value is on record as “significantly blocked”. For the same sequence, the “Lymphocyte proliferation induced by InsB:9-23 (CFSE assay)” value in assay [5] is “significantly suppressed”. Further, in assay [6], the “IFN-γ ELISPOT response to InsB:9-23” value is recorded as “significantly decreased” and the “IL-2 ELISPOT response to InsB:9-23” value is “significantly decreased”. Moreover, in assay [7], the “IFN-γ production in PBMCs stimulated with InsB:9-23” value is reported as “significantly suppressed” and the “IL-2 production in PBMCs stimulated with InsB:9-23” value is recorded as “significantly suppressed”. In addition, the “Lymphocytes proliferation in PBMCs stimulated with InsB:9-23 (CFSE assay)” value in assay [8] is “significantly suppressed”.
